EBV gp42 block: EBV gp42 inhibition; AID 1085; Fluorescence polarization binding assay, mP read-out; hit rate 0.42% among 220,000; Q1HVG2; inhibition, % (tested at 21.74 µM); in the data active means inhibition above about 50%
Target sequence (Q1HVG2 whole entry, looked up): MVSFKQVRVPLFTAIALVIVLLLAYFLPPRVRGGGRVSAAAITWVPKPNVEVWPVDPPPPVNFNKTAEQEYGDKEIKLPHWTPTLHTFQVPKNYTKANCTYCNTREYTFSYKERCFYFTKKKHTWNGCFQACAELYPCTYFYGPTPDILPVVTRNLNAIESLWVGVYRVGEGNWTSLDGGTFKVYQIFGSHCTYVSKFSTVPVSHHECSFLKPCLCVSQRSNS
VIM-2 inhibitor: blocks Pseudomonas aeruginosa VIM-2 metallo-beta-lactamase. hit rate 0.89% among 290,000. purified VIM-2, nitrocefin hydrolysis, epi-absorbance fluorescence. inhibition, % at 5.6 µM;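 active means inhibition above the mean of all tested compounds plus 3 SD, cutoff set per screening run, cut at about 7.5% in these data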;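 further: red hydrolysis product quenches plate fluorescence so inhibitors raise well fluorescence; 0% = enzyme with DMSO and 100% = DMSO without enzyme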
BCLXL inh: Bcl-xL (human) inhibition; Q07817; GST-Bcl-xL / FITC-Bim BH3 peptide fluorescence polarization; inhibition, % at 10.9 µM; hit rate 0.7% among 320,000; AID 2129;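 active means inhibition above the mean of all tested compounds plus 3 SD, cutoff set per campaign, cut at about 30% in these data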;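 further: 0% = DMSO wells and 100% = unlabeled Bim-BH3 peptide competitor; inhibitors lower millipolarization by displacing the labeled peptide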
Target sequence (Q07817 whole entry, looked up): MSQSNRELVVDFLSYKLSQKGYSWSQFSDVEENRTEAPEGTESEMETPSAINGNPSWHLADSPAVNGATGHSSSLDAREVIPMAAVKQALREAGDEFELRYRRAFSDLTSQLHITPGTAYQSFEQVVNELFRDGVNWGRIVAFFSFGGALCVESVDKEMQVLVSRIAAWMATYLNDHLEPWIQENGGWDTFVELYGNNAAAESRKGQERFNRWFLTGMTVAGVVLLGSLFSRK
GLD-1 TGE inh: GLD-1-TGE RNA interaction inhibition (C. elegans) | inhibition, % at 5.96 µM | AID 2280 | Q17339 | hit rate 0.44% among 320,000 | purified GLD-1 + fluorescein TGE RNA, fluorescence polarization;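 active means percent inhibition above a per-plate cutoff, the plate mean of test compounds plus 3 SD, cut at about 30% in these data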;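 further: 0% = DMSO wells with GLD-1 and probe and 100% = wells lacking GLD-1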
IMP-1 inh-1: inhibitors of Pseudomonas aeruginosa IMP-1 metallo-beta-lactamase; hit rate 0.45% among 290,000; inhibition, % at 5.6 µM; purified IMP-1, nitrocefin hydrolysis, epi-absorbance fluorescence;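 active means inhibition above the mean plus 3 SD of all compounds in the same screening run, cut at about 4.5% in these data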;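 further: 0% = IMP-1 with DMSO and 100% = DMSO wells lacking enzyme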
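Material – recombinant IMP-1 enzyme, purified · Amount – IMP-1 0.2 nM before substrate addition · Medium – HEPES buffer pH 7.1 with ZnSO4 and Brij 35 · Timing – 25 °C, 15 min preincubation, 25 min reaction · Measured by – plate fluorescence quenching by hydrolysis product, ex 480/em 530 nm · Read-out – percent enzyme inhibition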
MEX-5 binding: C. elegans MEX-5 TCR-2 RNA binding activity; Q9XUB2; hit rate 0.38% among 300,000; activity score (negative = inhibition of binding), % at 10 µM; MEX-5/FITC-TCR2 RNA binding, fluorescence polarization; stronger effect = lower value;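 active means inhibition past about -25% in most replicates, and total fluorescence under double the plate's negative control median, limit read from the data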;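 further: 0% = DMSO and -100% = 5 µM competing unlabeled TCR2 RNA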
IMP-1 inh-2: IMP-1 inhibition, counter-screen for VIM-2 inhibitors; shares compounds with VIM-2 inhibitor; purified IMP-1, nitrocefin hydrolysis, epi-absorbance fluorescence; inhibition, % at 5.6 µM; 1,300 tested, under 10 active; AID 1856; call rule not given here;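 further: 0% = enzyme with vehicle and 100% = vehicle without enzyme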
VIM-2 FRET inh: counter-screen for VIM-2 inhibitors: epi-absorbance artifacts via FRET. hit rate 23% among 1,300. inhibition, % at 5.6 µM. shares compounds with VIM-2 inhibitor. purified VIM-2, CCF2 FRET substrate hydrolysis;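 active means inhibition above the mean of all tested compounds plus 3 SD, cut at about 19% in these data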;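 further: 0% = VIM-2 plus DMSO and 100% = no enzyme wells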
TEM-1 counter: TEM-1 inhibition, counter-screen for VIM-2 inhibitors | shares compounds with VIM-2 inhibitor | Purified TEM-1, nitrocefin hydrolysis, epi-absorbance fluorescence | inhibition, % at 5.6 µM | hit rate 3% among 1,300 | AID 1866;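 active means inhibition above that campaign's mean inhibition plus 3 SD, cut at about 0.46% in these data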;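 further: 0% = TEM-1 with DMSO and 100% = TEM-1 with 100 µM potassium clavulanate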
VIM-2 confirm 2: confirmation of P. aeruginosa VIM-2 metallo-beta-lactamase inhibitors; shares compounds with VIM-2 inhibitor; purified VIM-2, nitrocefin hydrolysis, epi-absorbance; inhibition, % at 5.6 µM; hit rate 96% among 1,300; AID 2187;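 active means inhibition of the VIM-2 beta-lactamase enzyme above about 11% from the earlier first-round screen, limit read from the data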;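 further: 0% = VIM-2 with DMSO and 100% = buffer wells without enzyme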
The depositor's hits bear a star; · = no result given. A selection: hits, their analogues and other compounds. The true share with any hit is near 2.2%.

SMILES	EBV gp42 block	VIM-2 inhibitor	BCLXL inh	GLD-1 TGE inh	IMP-1 inh-1	MEX-5 binding	IMP-1 inh-2	VIM-2 FRET inh	TEM-1 counter	VIM-2 confirm 2
O=C(CCn1cnc2ccccc21)N=Nc1c(O)[nH]c2ccccc12	-7	36*	2	0	-4	-1	-5	-8	-7	53*
Cc1c(N2C(=O)/C(=C/c3cccc4ccccc34)SC2=S)c(=O)n(-c2ccccc2)n1C	·	50*	2	-3	0	-1	1	13	-4	12*
COc1ccc(-c2n[nH]c(=S)n2-c2ccc3c(c2)OCCO3)cc1OC	-9	18*	-15	4	-1	0	-3	50*	-6	31*
CCC(=O)N(Cc1cc(=O)[nH]c2ccccc12)c1ccc(OC)cc1	·	-3	7	-4	-2	-1	·	·	·	·
Cc1sc2c(=O)n3c(nc2c1C(=O)NCCCN1CCOCC1)CCCCC3	-22	18*	2	3	-3	-1	-2	0	-6	36*
S=c1[nH]nc(-c2ccco2)n1-c1cccc2ccccc12	-6	19*	-10	-9	-7	-4	-2	49*	-8	32*
CCc1ccc(/C=N/Nc2ncnc3nc[nH]c23)cc1	-5	15*	6	-3	-3	-3	-3	-15	-1	43*
Cc1cccn2c(=O)c3cc(C(=O)NC4CCCC4)n(C)c3nc12	·	14*	3	8	-1	-1	-2	-3	-6	22*
CON(C)C(=O)C[C@@H]1C[C@H](OC(=O)c2ccc([N+](=O)[O-])cc2)CN1C(=O)OC(C)(C)C	·	·	·	-2	·	·	·	·	·	·
CN1CCN(C(=O)CCCOc2cc(=O)n(C)c3ccccc23)CC1	0	18*	1	-6	-3	-1	-3	-2	-5	38*
Oc1ccc(CCNc2c3ccccc3nc3ccccc23)cc1O	·	17*	18	0	-5	-39*	-4	0	-6	21*
C(=N\Nc1ncnc2sc3c(c12)CCC3)/c1ccncc1	-1	34*	5	-2	-5	-15	-2	-6	-4	53*
C[C@@H]1CN([C@H](C)CO)C(=O)Cc2cc(NS(=O)(=O)c3cn(C)cn3)ccc2O[C@H]1CN(C)S(=O)(=O)c1ccc(Cl)cc1	·	·	·	0	·	·	·	·	·	·
Cc1sc2ncnc(N3CCC(C(=O)Nc4nnc(SCc5ccccc5F)s4)CC3)c2c1C	·	·	-2	8	·	-2	·	·	·	·
CCCCc1cc(=O)oc2c3c(cc(OCC(=O)N4CCC[C@H]4C(=O)O)c12)OC(C)(C)CC3	·	16*	-1	-1	-5	1	-3	36*	-6	20*
Cc1ccc(O)c(NC(=O)c2cc3nc4c(c(C(F)(F)F)n3n2)CCc2ccccc2-4)c1	-12	-1	8	1	-2	0	·	·	·	·
Cc1nc(-c2ccccn2)nc(SCC(=O)c2ccccc2)c1Cl	-10	54*	12	0	-2	-14	-4	-25	-6	72*
O=C1NC2(CCCCCC2)C(=O)N1Cc1ccccc1F	·	0	0	-1	-1	-1	·	·	·	·
COc1ccc(CCNC(=O)c2ccc(=O)[nH]c2)cc1OC	·	0	2	0	-1	3	·	·	·	·
CSC1=N/C(=C/c2ccc(-n3cncn3)cc2)C(=O)N1	-1	14*	8	4	1	-3	-3	-2	-9	55*
O=C(NNC(=O)c1cccs1)c1ccc(Cl)nc1	·	·	11	2	·	2	·	·	·	·

Screens as filed in PubChem BioAssay.
